Data published in ChEMBL document CHEMBL1139892 (J Nat Prod, 2007).
≈ marks a conversion by molar mass, not a printed value. Counter-ions that a name gives are not always drawn.

How the values were obtained:
[1] = tested on: Plasmodium falciparum; test: Antimalarial activity against multidrug-resistant Plasmodium falciparum K1 by micro culture radioisotope technique; type: functional, organism-based
[2] = tested on: Mycobacterium tuberculosis; test: Antimycobacterial activity against Mycobacterium tuberculosis H37Ra by microplate Alamar Blue assay; type: functional
Summary of the method: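 M. tuberculosis H37Ra grown in Middlebrook 7H9 broth; growth read colorimetrically with Alamar Blue in microplates and reported as MIC; isoniazid and kanamycin sulfate included as reference drugs.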

[3] = tested on: KB; test: Cytotoxicity against KB cells by colorimetric method; type: cell-based; settings: Homo sapiens
Summary of the method: (§1)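 KB and BC cells were tested by the colorimetric method of Skehan and co-workers, with ellipticine as the reference compound.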

[4] = Cytotoxicity against BC cells by colorimetric method; type: cell-based; settings: Homo sapiens; summary of the method: as §1
[5] = tested on: Candida albicans; test: Antifungal activity against Candida albicans by colorimetric method; type: functional, organism-based
[6] = molecular target: Prostaglandin G/H synthase 1 (Homo sapiens, UniProt P23219); test: Inhibition of COX1 by radioimmunoassay method
Sequence of Prostaglandin G/H synthase 1 (P23219 whole entry): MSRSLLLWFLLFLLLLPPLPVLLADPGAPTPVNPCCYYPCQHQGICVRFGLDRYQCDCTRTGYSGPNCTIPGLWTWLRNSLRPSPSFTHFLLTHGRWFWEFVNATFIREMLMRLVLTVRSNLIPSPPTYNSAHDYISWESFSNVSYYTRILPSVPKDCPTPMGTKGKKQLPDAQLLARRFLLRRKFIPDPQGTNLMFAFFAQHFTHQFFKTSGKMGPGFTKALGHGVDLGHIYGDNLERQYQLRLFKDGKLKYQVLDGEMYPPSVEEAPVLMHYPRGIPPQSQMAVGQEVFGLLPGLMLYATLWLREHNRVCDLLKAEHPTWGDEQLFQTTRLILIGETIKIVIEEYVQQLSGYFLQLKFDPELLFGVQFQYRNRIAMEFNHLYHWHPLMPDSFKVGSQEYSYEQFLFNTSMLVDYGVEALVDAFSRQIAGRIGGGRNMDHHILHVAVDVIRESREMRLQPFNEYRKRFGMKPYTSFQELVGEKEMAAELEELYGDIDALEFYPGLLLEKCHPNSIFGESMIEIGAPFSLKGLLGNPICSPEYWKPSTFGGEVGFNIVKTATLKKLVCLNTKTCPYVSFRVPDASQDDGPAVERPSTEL

[7] = molecular target: T1, Prostaglandin G/H synthase 2 (Homo sapiens, UniProt P35354); test: Inhibition of COX2 by radioimmunoassay method
T1 sequence (P35354 whole entry): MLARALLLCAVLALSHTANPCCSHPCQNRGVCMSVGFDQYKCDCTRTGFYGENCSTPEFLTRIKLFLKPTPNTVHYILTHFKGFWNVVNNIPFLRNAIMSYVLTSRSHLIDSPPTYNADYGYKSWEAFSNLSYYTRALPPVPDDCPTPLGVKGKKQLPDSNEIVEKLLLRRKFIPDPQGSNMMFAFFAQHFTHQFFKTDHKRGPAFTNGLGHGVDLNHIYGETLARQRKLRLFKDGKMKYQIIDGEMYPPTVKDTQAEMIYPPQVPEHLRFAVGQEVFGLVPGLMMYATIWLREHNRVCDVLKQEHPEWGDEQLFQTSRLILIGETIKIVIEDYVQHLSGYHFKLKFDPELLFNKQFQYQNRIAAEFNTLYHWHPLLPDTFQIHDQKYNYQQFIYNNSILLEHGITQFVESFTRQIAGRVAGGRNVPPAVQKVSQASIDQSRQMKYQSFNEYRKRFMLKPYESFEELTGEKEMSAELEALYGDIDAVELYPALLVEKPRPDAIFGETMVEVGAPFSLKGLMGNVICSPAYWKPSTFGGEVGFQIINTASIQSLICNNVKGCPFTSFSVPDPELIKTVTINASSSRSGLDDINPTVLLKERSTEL

## Cc1c(O)cc2c(c1O)C(=O)C[C@@H](c1ccccc1)O2
[1]
  IC50: > 74 µM
[2]
  MIC: > 741 µM
[3]
  IC50: > 74 µM
[4]
  IC50: > 74 µM
[5]
  IC50: > 185 µM

## COc1cc(CCc2ccccc2O)cc(OC)c1
[1]
  IC50: > 77.5 µM
[2]
  MIC: 194 µM (≈ 50 µg/mL)
[3]
  IC50: > 77.5 µM
[4]
  IC50: > 77.5 µM
[5]
  IC50: 49.6 µM

## COc1cc(CCc2ccccc2O)c(O)c(OC)c1
[1]
  IC50: > 72.9 µM
[2]
  MIC: 91.2 µM (≈ 25 µg/mL)
[3]
  IC50: > 72.9 µM
[4]
  IC50: > 72.9 µM
[5]
  IC50: > 182 µM

## COc1cc(O)cc(CCc2ccccc2)c1
[1]
  IC50: > 87.7 µM
[2]
  MIC: 219 µM (≈ 50 µg/mL)
[3]
  IC50: 51.7 µM
[4]
  IC50: 72.3 µM
[5]
  IC50: 68.4 µM

## C[C@@H]1[C@H](O)[C@@H](C)/C=C/C=C/C=C/C=C/C=C/C=C/C=C/[C@H](O[C@@H]2O[C@H](C)[C@@H](O)[C@H](N)[C@@H]2O)C[C@@H]2O[C@](O)(C[C@@H](O)C[C@@H](O)[C@H](O)CC[C@@H](O)C[C@@H](O)CC(=O)O[C@H]1C)C[C@H](O)[C@H]2C(=O)O [AMPHOTERICIN B]
[5]
  IC50: 0.04 µM

## C[C@H]1[C@@H](O)O[C@@H]2O[C@@]3(C)CC[C@H]4[C@H](C)CC[C@@H]1[C@@]24OO3 [ARTENIMOL]
[1]
  IC50: 0.0042 µM

## COc1cc(O)cc(CCc2ccccc2O)c1 [BATATASIN IV]
[1]
  IC50: > 81.8 µM
[2]
  MIC: 205 µM (≈ 50 µg/mL)
[3]
  IC50: > 81.8 µM
[4]
  IC50: > 81.8 µM
[6]
  IC50: > 40.9 µM
[7]
  IC50: > 40.9 µM
[5]
  IC50: > 205 µM

## COc1cc(OC)c(O)c([C@@H]2Cc3ccccc3O2)c1 [BAUHIBENZOFURIN A]
[1]
  IC50: > 73.5 µM
[2]
  MIC: 368 µM (≈ 100 µg/mL)
[3]
  IC50: > 73.5 µM
[4]
  IC50: > 73.5 µM
[5]
  IC50: 130 µM

## COc1cc(CCc2ccccc2O)cc(O)c1C [BAUHINOL E]
[1]
  IC50: > 77.5 µM
[2]
  MIC: 194 µM (≈ 50 µg/mL)
[3]
  IC50: > 77.5 µM
[4]
  IC50: > 77.5 µM
[5]
  IC50: > 194 µM

## COc1cc2c(c(O)c1C)Oc1cccc(O)c1CC2 [BAUHINOXEPIN C]
[1]
  IC50: > 73.5 µM
[2]
  MIC: 184 µM (≈ 50 µg/mL)
[3]
  IC50: 44.8 µM
[4]
  IC50: 32.3 µM
[5]
  IC50: 79.4 µM

## COc1c(C)c(O)cc2c1Oc1cccc(O)c1CC2 [BAUHINOXEPIN D]
[1]
  IC50: > 73.5 µM
[2]
  MIC: 184 µM (≈ 50 µg/mL)
[3]
  IC50: 41.5 µM
[4]
  IC50: 45.5 µM
[5]
  IC50: > 184 µM

## COc1c(C)c(OC)c2c(c1O)CCc1c(O)cccc1O2 [BAUHINOXEPIN E]
[1]
  IC50: > 66.2 µM
[2]
  MIC: 331 µM (≈ 100 µg/mL)
[3]
  IC50: > 66.2 µM
[4]
  IC50: > 66.2 µM
[6]
  IC50: > 33.1 µM
[7]
  IC50: > 33.1 µM
[5]
  IC50: > 166 µM

## COc1c(O)c(C)c(OC)c2c1CCc1c(O)cccc1O2 [BAUHINOXEPIN F]
[1]
  IC50: > 66.2 µM
[2]
  MIC: 662 µM (≈ 200 µg/mL)
[3]
  IC50: 29.4 µM
[4]
  IC50: 27.4 µM
[6]
  IC50: > 33.1 µM
[7]
  IC50: 6.9 µM
[5]
  IC50: 77.8 µM

## COc1c(C)c(O)cc2c1Oc1ccccc1C(O)C2 (configuration not stated) [BAUHINOXEPIN G]
[1]
  IC50: > 73.5 µM
[2]
  MIC: 91.9 µM (≈ 25 µg/mL)
[3]
  IC50: > 73.5 µM
[4]
  IC50: > 73.5 µM
[5]
  IC50: > 184 µM

## COC1=C(C)C(=O)C2=C(CCc3c(O)cccc3O2)C1=O [BAUHINOXEPIN H]
[2]
  MIC: 87.4 µM (≈ 25 µg/mL)
[3]
  IC50: 15.7 µM
[4]
  IC50: 11.5 µM
[6]
  IC50: > 34.9 µM
[7]
  IC50: > 34.9 µM
[5]
  IC50: > 175 µM

## COC1=C(C)C(=O)C2=C(CCc3cc(O)ccc3O2)C1=O [BAUHINOXEPIN I]
[1]
  IC50: 10.5 µM
[2]
  MIC: 175 µM (≈ 50 µg/mL)
[3]
  IC50: 38.8 µM
[4]
  IC50: 41.9 µM
[6]
  IC50: > 34.9 µM
[7]
  IC50: 10.1 µM
[5]
  IC50: > 175 µM

## COC1=CC(=O)C2=C(CCc3ccccc3O2)C1=O [BAUHINOXEPIN J]
[1]
  IC50: 5.8 µM
[2]
  MIC: 24.4 µM (≈ 6.25 µg/mL)
[3]
  IC50: 10.5 µM
[4]
  IC50: 12.1 µM
[5]
  IC50: > 195 µM

## Cc1c(O)c(C)c2c(c1O)C(=O)C[C@@H](c1ccccc1)O2 [DEMETHOXYMATTEUCINOL]
[1]
  IC50: 9.5 µM
[2]
  MIC: > 704 µM
[3]
  IC50: > 70.4 µM
[4]
  IC50: > 70.4 µM
[5]
  IC50: > 176 µM

## Oc1cc(O)cc(CCc2ccccc2)c1 [DIHYDROPINOSYLVIN]
[1]
  IC50: > 93.4 µM
[2]
  MIC: 117 µM (≈ 25 µg/mL)
[3]
  IC50: > 93.4 µM
[4]
  IC50: > 93.4 µM
[6]
  IC50: > 46.7 µM
[7]
  IC50: > 46.7 µM
[5]
  IC50: > 234 µM

## Cc1c2ccncc2c(C)c2c1[nH]c1ccccc12 [ELLIPTECINE]
[3]
  IC50: 5.3 µM
[4]
  IC50: 6.1 µM

## NNC(=O)c1ccncc1 [ISONIAZID]
[2]
  MIC: 0.29 µM (≈ 0.0398 µg/mL)

## NC[C@H]1O[C@H](O[C@H]2[C@H](O)[C@@H](O[C@H]3O[C@H](CO)[C@@H](O)[C@H](N)[C@H]3O)[C@H](N)C[C@@H]2N)[C@H](O)[C@@H](O)[C@@H]1O [KANAMYCIN SULFATE]
[2]
  MIC: 3.43 µM
